Data taken from ChEMBL document CHEMBL3997777, “Pterosin Sesquiterpenoids from Pteris cretica as Hypolipidemic Agents via Activating Liver X Receptors” (J Nat Prod, 2016).
Activity calls are given as the source filed them. No cut-off for these calls is given here.

Legend:
[1] = Cytotoxicity against HEK293T cells assessed as cell viability at 10 uM after 24 hrs by MTT assay relative to control; format: cell-based, HEK-293T; conditions: human, read-out: Activity
Method in brief: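 HEK 293T cells in DMEM/10% FBS at 37 °C, 5% CO2, exposed to compounds at 10 μM for 24 h in triplicate. MTT (2.5 mg/mL) added for 4 h, then DMSO. Absorbance read at 492 nm after 20 min shaking. Survival = (A sample − A blank)/(A control − A blank) × 100%.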

[2] = target: T1, Oxysterols receptor LXR-beta (Rattus norvegicus) (UniProt Q62755); assay: Activation of rat LXRbeta expressed in HEK293 cells co-expressing human RXRalpha at 10 uM after 20 hrs by luciferase reporter gene assay; format: cell-based
T1 sequence (whole entry): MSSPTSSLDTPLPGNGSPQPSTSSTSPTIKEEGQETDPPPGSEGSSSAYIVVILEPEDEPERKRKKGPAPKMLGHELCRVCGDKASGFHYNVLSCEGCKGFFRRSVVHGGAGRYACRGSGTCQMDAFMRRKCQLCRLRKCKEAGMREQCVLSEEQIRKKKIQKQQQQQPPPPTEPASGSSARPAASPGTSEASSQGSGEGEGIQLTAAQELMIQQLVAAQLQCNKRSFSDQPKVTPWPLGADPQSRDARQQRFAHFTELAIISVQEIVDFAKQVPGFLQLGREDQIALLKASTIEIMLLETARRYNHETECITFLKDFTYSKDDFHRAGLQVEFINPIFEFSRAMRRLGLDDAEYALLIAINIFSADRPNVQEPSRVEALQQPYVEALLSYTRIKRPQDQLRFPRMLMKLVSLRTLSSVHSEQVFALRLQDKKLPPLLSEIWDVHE
Method in brief: (§1)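 HEK 293T cells seeded at 3 × 10^4/well and attached 12 h. Cotransfected by lipofection with hLXRα or rLXRβ receptor plasmid plus hRXRα, a DR-4 LXRE firefly luciferase reporter and a CMV renilla control. Compounds added 10 h later; 0.1% DMSO vehicle. Luminescence read 20 h after treatment, firefly normalized to renilla, fold over vehicle; mean ± SD, three independent experiments.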

[3] = target: T2, Oxysterols receptor LXR-alpha (Homo sapiens) (UniProt Q13133); assay: Activation of human LXRalpha expressed in HEK293 cells co-expressing human RXRalpha at 10 uM after 20 hrs by luciferase reporter gene assay; format: cell-based; method in brief: as §1
T2 sequence (whole entry): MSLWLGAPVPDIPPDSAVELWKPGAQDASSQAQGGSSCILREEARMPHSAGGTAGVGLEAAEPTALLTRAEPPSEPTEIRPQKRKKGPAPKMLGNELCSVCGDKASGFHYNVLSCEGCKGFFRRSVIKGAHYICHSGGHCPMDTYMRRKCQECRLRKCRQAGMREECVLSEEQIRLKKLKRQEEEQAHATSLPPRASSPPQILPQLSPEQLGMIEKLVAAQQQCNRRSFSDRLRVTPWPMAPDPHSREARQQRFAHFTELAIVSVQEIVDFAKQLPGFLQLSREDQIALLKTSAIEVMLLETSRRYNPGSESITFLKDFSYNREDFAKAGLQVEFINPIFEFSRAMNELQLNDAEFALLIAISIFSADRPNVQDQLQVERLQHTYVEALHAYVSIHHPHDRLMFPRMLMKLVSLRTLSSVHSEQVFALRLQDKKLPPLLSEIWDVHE

Mus musculus [4] = species: Mus musculus; assay: Activation of LXR in mouse 3T3L1 preadipocytes assessed as decrease in triglyceride level for 3 days measured on day 6; format: cell-based
Method in brief: (§2)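 3T3-L1 cells grown in DMEM/10% FBS. Two days post-confluence (day 0), switched to differentiation medium (insulin 2 μg/mL, dexamethasone 100 ng/mL, IBMX 0.5 mM, biotin 10 ng/mL) for 3 days, then insulin-only medium for 3 more days. Compounds in DMSO (<0.1%) present throughout differentiation. Day 6 cells PBS-washed and lysed, TG measured by kit, expressed relative to vehicle; mean ± SD, three independent experiments.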

Mus musculus [5] = species: Mus musculus; assay: Activation of LXR in mouse 3T3L1 preadipocytes assessed as decrease in triglyceride level up to 10 uM […] measured on day 6 by Oil Red O staining based assay; format: cell-based
Method in brief: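 3T3-L1 adipocytes differentiated over 6 days (IBMX/dexamethasone/insulin/biotin for 3 days, then insulin only), compound in DMSO present throughout. Day 6 cells fixed in 4% formaldehyde for 1 h at room temperature, then stained with 0.35% Oil Red O stock diluted 3:2 in water for 30 min at 60 °C. Washed, then imaged at 4× magnification.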

Mus musculus [6] = species: Mus musculus; assay: Activation of LXR in mouse 3T3L1 preadipocytes assessed as decrease in triglyceride level at 1 to 10 uM for 3 days measured on day 6; format: cell-based; method in brief: as §2

Row | SMILES | viability at 24 h, 10 µM [1] [%] | further results
1 | Cc1cc2c(c(CO)c1CCO)C(=O)[C@@](C)(O)C2=O | 100 | 
2 | O=C(O)Cc1cccc(OCCCN(Cc2cccc(C(F)(F)F)c2Cl)CC(c2ccccc2)c2ccccc2)c1 |  | Activity [2]: Active; Activity [3]: Active
3 | Cc1cc2c(c(CO)c1CCO)C(=O)[C@H](C)[C@@H]2O | 100 | 
4 | CC1(C)C[C@@H](O[C@@H]2O[C@H](CO)[C@@H](O)[C@H](O)[C@H]2O)C[C@]2(C)[C@@H]1CC[C@@]13C[C@@H](CC[C@H]12)[C@](C)(O)C3 | 100 | 
5 | Cc1cc2c(c(C)c1CCO)C(=O)[C@@](C)(O)[C@@H]2O | 100 | 
6 | Cc1cc2c(c(CO)c1CCO)C(=O)[C@@H](C)[C@@H]2O | 100 | 
7 | Cc1cc2c(c(C)c1CCO[C@@H]1O[C@H](CO)[C@@H](O)[C@H](O)[C@H]1O)C(=O)[C@H](C)[C@@H]2O | 100 | 
8 | Cc1c(CCO)c(CO)cc2c1C(=O)[C@H](C)[C@@H]2O | 100 | Activity [2]: Active; Activity (Mus musculus [4]): Dose-dependent effect; Activity (Mus musculus [5]): Active; Activity [3]: Active
9 | Cc1cc2c(c(C)c1CCO)C(=O)[C@@H](C)[C@@H]2O | 100 | Activity (Mus musculus [4]): Dose-dependent effect; Activity (Mus musculus [5]): Active
10 | Cc1c(CCO)c(CO)cc2c1C(=O)[C@@H](C)[C@@H]2O | 100 | 
11 | Cc1cc2c(c(CO)c1CCO)C(=O)[C@](C)(CO)[C@@H]2O | 100 | 
12 | Cc1cc2c(c(C)c1CCO)C(=O)[C@](C)(O)[C@@H]2O | 100 | 
13 | COc1ccc2cc3[n+](cc2c1OC)CCc1cc2c(cc1-3)OCO2 |  | Activity (Mus musculus [6]): Active
14 | Cc1cc2c(c(C)c1CCO[C@@H]1O[C@H](CO)[C@@H](O)[C@H](O)[C@H]1O)C(=O)C(C)(C)[C@H]2O | 100 | 
15 | Cc1cc2c(c(C)c1CCO[C@@H]1O[C@H](CO)[C@@H](O)[C@H](O)[C@H]1O)C(=O)[C@@H](C)[C@@H]2O | 100 | 
16 | C=C1[C@@H]2CC[C@H]3[C@]4(C)C[C@H](O)CC(C)(C)[C@H]4[C@H](O)C[C@]3(C2)[C@H]1O | 100 | 
17 | Cc1cc2c(c(C)c1CCO)C(=O)[C@H](C)[C@@H]2O | 100 | 
18 | CC1(C)C[C@@H](O)C[C@]2(C)[C@@H]1CC[C@@]13C[C@@H](CC[C@@H]21)[C@@](O)(CO)[C@@H]3O | 100 | 
19 | CC1(C)C[C@@H](O)C[C@]2(C)[C@@H]1[C@H](O)C[C@@]13C[C@@H](CC[C@H]12)[C@](C)(O)C3 | 100 | Activity (Mus musculus [4]): Dose-dependent effect; Activity (Mus musculus [5]): Active
20 | CC1(C)C[C@@H](O)C[C@]2(C)[C@@H]1[C@H](O)C[C@@]13C[C@@](O)(CC[C@H]12)[C@](C)(O)C3 | 100 | Activity (Mus musculus [4]): Dose-dependent effect; Activity (Mus musculus [5]): Active
21 | C=C1[C@@H]2CC[C@H]3[C@]4(C)C[C@H](O)CC(C)(C)[C@H]4CC[C@]3(C2)[C@H]1O | 100 | 
22 | Cc1cc2c(c(C)c1CCO)C(=O)[C@](C)(CO)[C@@H]2O | 100 | 
23 | Cc1cc2c(c(C)c1CCO)C(=O)C(C)(C)[C@@H]2O | 100 | 
24 | C=C1[C@@H]2CC[C@H]3[C@]4(C)C[C@H](O[C@@H]5O[C@H](CO)[C@@H](O)[C@H](O)[C@H]5O)CC(C)(C)[C@H]4CC[C@]3(C2)[C@H]1O | 100 | 
